According to ChEMBL document CHEMBL1130037, “Synthesis and pharmacological properties of a close analogue of an antithrombotic pentasaccharide (SR 90107A/ORG 31540)” (J Med Chem, 1997):

Experiments:
[1] = biological target: Antithrombin-III (Homo sapiens, UniProt P01008); assay: Dissociation constant for Antithrombin-III
Outline: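 Intrinsic protein fluorescence titration at 37 °C with stirring; oligosaccharides added to Tris-HCl 0.01 M pH 7.0, 0.15 M NaCl containing 5–60 nM human AT III (purified). Complex concentrations calculated assuming 1:1 stoichiometry; KD from Scatchard analysis. Mean ± SEM, n = 3.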

[2] = biological target: Coagulation factor X (Homo sapiens) (UniProt P00742); assay: Inhibition of blood coagulation factor Xa was determined by AT III.
Coagulation factor X (Homo sapiens), sequence (P00742 41-179 limits assumed): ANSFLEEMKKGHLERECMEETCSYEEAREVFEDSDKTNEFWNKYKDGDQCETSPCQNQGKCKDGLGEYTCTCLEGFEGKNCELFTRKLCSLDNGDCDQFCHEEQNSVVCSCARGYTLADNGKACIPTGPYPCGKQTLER
Coagulation factor X (Homo sapiens), sequence (P00742 235-488 limits assumed): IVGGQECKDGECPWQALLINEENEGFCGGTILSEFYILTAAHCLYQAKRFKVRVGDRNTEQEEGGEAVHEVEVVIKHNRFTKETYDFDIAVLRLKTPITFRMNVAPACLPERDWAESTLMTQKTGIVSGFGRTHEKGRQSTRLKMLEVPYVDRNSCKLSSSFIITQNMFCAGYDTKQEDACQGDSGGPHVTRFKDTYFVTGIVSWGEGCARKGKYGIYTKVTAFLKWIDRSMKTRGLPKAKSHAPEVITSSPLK
Outline: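 Amidolytic assay in buffer: factor Xa (7.5 nkat/mL) incubated 2 min at 37 °C with AT III (0.5 unit/mL) and oligosaccharide at various concentrations in 20 mM Tris/maleate pH 7.4, 150 mM NaCl. Residual Xa measured with S-2222 (1 mM stock); stopped after 2 min with acetic acid, A405 read. Activity versus calibrated standard; mean ± SEM, n = 3.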

[3] = biological target: Prothrombin (Homo sapiens, UniProt P00734); assay: Inhibition of Thrombin generation was determined; type: functional
Outline: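 Thrombin generation in human defibrinated platelet-poor citrated plasma at 37 °C. Cuvette held rabbit brain thromboplastin (amount giving 90 s Quick time), S-2222 (1.6 mM stock), compound in Tris-HCl pH 7.35, and CaCl2 (0.25 M stock). Plasma addition started the reaction; A405 followed 20 min. IC50 from area under curve by four-parameter logistic fit; mean with 95% CI, n = 3.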

[4] = test system: Rattus norvegicus; assay: In vivo antithrombotic activity was determined in rats; type: functional
Outline: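 Stasis plus hypercoagulability venous thrombosis in male Sprague-Dawley rats (250-300 g) under pentobarbitone (30 mg/kg ip). Compounds given iv (penile vein) 5 min before human tissue factor (1 ng/kg iv over 30 s). Vena cava ligated 10 s later for 20 min; thrombus dried and weighed. ED50 = 50% thrombus weight reduction; mean with 95% CI, n = 6.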

[5] = Elimination half life was determined.; type: ADME
Outline: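 Rats with jugular catheter (pentobarbitone anesthesia), recovered overnight, received 100 nmol/kg iv bolus. Citrated blood collected; plasma levels measured by anti-factor Xa activity using each compound as its own reference. Half-life from slope of terminal phase; mean ± SEM, n = 4.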

Antithrombin-III, sequence (P01008 whole entry): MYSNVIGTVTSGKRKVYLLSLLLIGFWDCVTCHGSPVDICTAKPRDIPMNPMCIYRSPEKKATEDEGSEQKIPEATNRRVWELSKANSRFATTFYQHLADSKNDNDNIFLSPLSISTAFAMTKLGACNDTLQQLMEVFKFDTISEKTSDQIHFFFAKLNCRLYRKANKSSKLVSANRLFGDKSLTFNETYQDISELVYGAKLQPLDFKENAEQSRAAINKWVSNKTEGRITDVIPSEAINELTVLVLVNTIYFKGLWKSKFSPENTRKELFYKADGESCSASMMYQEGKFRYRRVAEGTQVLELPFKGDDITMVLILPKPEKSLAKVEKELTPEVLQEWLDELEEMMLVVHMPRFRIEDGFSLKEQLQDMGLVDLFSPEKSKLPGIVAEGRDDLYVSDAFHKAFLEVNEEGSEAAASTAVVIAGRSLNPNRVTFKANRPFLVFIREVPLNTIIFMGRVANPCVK

- Kd [1]: 58 nM
- Activity [2]: 850 U/mg
- IC50 [3]: 130 nM
- half-life [5]: 42 min
SMILES: O=C([O-])C1O[C@@H](O[C@H]2C(O)C(NS(=O)(=O)[O-])[C@@H](O)O[C@H]2COS(=O)(=O)[O-])C(NS(=O)(=O)[O-])[C@@H](O)[C@@H]1O[C@@H]1OC(COS(=O)(=O)[O-])[C@@H](O[C@@H]2O[C@@H](C(=O)[O-])[C@@H](O[C@H]3O[C@@H](COS(=O)(=O)[O-])[C@@H](O)C(O)C3NS(=O)(=O)[O-])C(O)C2O)[C@H](OS(=O)(=O)[O-])C1OS(=O)(=O)[O-].[Na+].[Na+].[Na+].[Na+].[Na+].[Na+].[Na+].[Na+].[Na+].[Na+] (stereo not given in full)
- ED50 [4]: 0.081 mg/kg
